Only some compounds are listed: those with a hit (about 2.3% of all), similar ones and a draw of the others.
V1aR counter: V1a receptor agonism, counter-screen for OXTR agonists; P37288; CHO-V1R cells, Fluo-8 calcium fluorescence, agonist mode; 0% DMSO, 100% 3 nM vasopressin; activation, % at 3 µM; 320,000 compounds, 0.25% hits;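 active = activation above the mean activation of all tested compounds plus 3 SD, per screening run, cut at about 20% in these data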;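 note: signal is peak over basal fluorescence ratio across a 100 second FLIPR read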
TAAR1 antag: human TAAR1 antagonism; CHO RD-HGA16 TAAR1, Fluo-8 calcium fluorescence, antagonist; inhibition, % at 3 µM; AID 624466; 360,000 compounds, 1.5% hits;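 active = inhibition above a per-plate cutoff, the mean inhibition of test compounds on that plate plus 3 SD, cut at about 49% in these data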;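 note: 0% = DMSO plus EC80 beta-PEA response and 100% = DMSO alone without agonist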
Target sequence (Q96RJ0 whole entry, looked up): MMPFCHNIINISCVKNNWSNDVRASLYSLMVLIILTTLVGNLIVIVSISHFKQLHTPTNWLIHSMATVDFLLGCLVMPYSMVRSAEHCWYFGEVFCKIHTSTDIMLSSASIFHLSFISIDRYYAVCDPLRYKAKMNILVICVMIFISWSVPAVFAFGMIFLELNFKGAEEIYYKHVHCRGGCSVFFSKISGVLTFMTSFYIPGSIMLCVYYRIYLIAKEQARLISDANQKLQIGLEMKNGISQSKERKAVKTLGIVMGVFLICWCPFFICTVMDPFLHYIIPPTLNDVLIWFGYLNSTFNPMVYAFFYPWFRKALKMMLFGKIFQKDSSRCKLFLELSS
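Assay system: RD-HGA16 CHO cells with stable hTAAR1 and Gα16 / Reagent: EC80 β-phenethylamine stimulus / Doses: 3 µM, single point / Timing: dye loading 75 min at 37 °C, then 30 min room temperature / Measured by: Fluo-8 intracellular calcium dye fluorescence, real-time kinetic reads / Controls: vehicle wells and EC80 agonist wells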
TAAR1 ag: agonists of human TAAR1; CHO RD-HGA16 TAAR1, Fluo-8 calcium fluorescence; vehicle wells 0%, saturating PEA agonist 100%; activation, % at 3 µM; 360,000 compounds, 0.99% hits; AID 624467;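 active = activation above the mean activation of all test compounds in the run plus 3 SD, cut at about 38% in these data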
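Test system: RD-HGA16 (CHO) cells co-expressing Gα16 and hTAAR1 / Benchmarks: DMSO vehicle as 0%, PEA at EC100 as 100% / Repeats: no replicates (n 1) / Measure: % activation from peak over basal fluorescence ratio, DMSO-to-PEA scaled / Timing: 17-24 h plating, Fluo-8 75 min 37 °C, 30 min RT / Technique: kinetic Fluo-8 calcium fluorescence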
OXTR potentiate: potentiators of human oxytocin receptor | 320,000 compounds, 0.061% hits | P30559 | CHO-OTR cells, Fluo-8 calcium fluorescence, potentiator mode; 0% = oxytocin EC15, 100% = EC100 | activation, % at 3 µM;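 active = activation above that plate's cutoff, the mean activation of tested compounds plus 3 SD, cut at about 6.6% in these data, passing the limit was not always enough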;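 note: 100% uses oxytocin at 75 nM as the full agonist control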
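test system = CHO-OTR cells, human receptor | compound = single-point 3.0 µM | schedule = 6 min compound pre-incubation at room temperature, 100 s kinetic read | signal = Fluo-8 no-wash calcium dye fluorescence, excitation 470-495 nm, emission 515-575 nm | repeats = single well per compound, singlicate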
OXTR ag: human OXTR agonism | P30559 | CHO-OTR cells, Fluo-8 calcium fluorescence; normalized: DMSO 0%, oxytocin 100% | activation, % at 3 µM | 320,000 compounds, 0.32% hits | AID 2435;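 active = activation above the mean of all tested compounds plus 3 SD, cutoff set per screening run, cut at about 20% in these data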;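 note: peak over basal fluorescence ratio from a 100 s FLIPR kinetic read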
nonsel antag count: nonselective antagonism, TAAR1 counter-screen | 2,400 compounds, 77% hits | counterscreen cell line, calcium fluorescence, antagonist mode | shares compounds with TAAR1 antag | inhibition, % at 3 µM; in the data active = inhibition above about 22%;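 note: CHO-Ga16 host cells stimulated with ATP at an EC80 level; 0% = agonist EC80 plus vehicle and 100% = vehicle without agonist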
TAAR1 ant conf: confirmation of human TAAR1 antagonists; AID 651785; TAAR1-expressing cells, fluorescence antagonist read-out; inhibition, % at 3 µM; shares compounds with TAAR1 antag; 2,400 compounds, 40% hits; in the data active = inhibition above about 49%;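 note: CHO-Ga16 host cells challenged with agonist PEA near its EC80; 0% = agonist at EC80 plus vehicle and 100% = vehicle with no agonist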
Ga16 nonsel ag: nonselective Ga16 agonism, counter-screen; shares compounds with TAAR1 antag; Ga16-expressing cells, calcium fluorescence, agonist counterscreen; activation, % at 3 µM; 2,400 compounds, 18% hits; in the data active = activation above about 12%;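 note: 0% = vehicle wells and 100% = saturating stimulus response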
TAAR1 ag count: counter-screen for human TAAR1 antagonists: TAAR1 agonists | shares compounds with TAAR1 antag | hTAAR1 cell line, fluorescence activation, agonist mode | activation, % at 3 µM | 2,400 compounds, 2% hits | AID 651955; in the data active = activation above about 37%;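 note: CHO cells stably expressing TAAR1 with calcium dye readout; 0% = DMSO vehicle and 100% = full agonist response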
* hit, by the source's call; . = not tested or not shown.

SMILES	V1aR counter	TAAR1 antag	TAAR1 ag	OXTR potentiate	OXTR ag	nonsel antag count	TAAR1 ant conf	Ga16 nonsel ag	TAAR1 ag count
CCOC(=O)c1c(C)[nH]c(C(=O)CN2C(=O)NC(C)(C)C2=O)c1C	.	-30	4	.	.	.	.	.	.
O=C(NCc1ccc(F)cc1)C(c1ccco1)N(C(=O)c1csnn1)c1ccccc1 (centres undefined)	1	13	4	-10	1	.	.	.	.
COc1cc(/C=C(\C#N)c2nc3ccccc3[nH]2)cc(Br)c1OCc1ccccc1	0	60*	8	-9	-1	47*	56*	8	5
O=C(Nc1cccc(-c2nnc(-c3ccco3)o2)c1)C(c1ccccc1)c1ccccc1	1	64*	18	-13	0	29*	39	2	0
CCOC(=O)C1=C(COC(=O)CSc2ccc(Br)cc2)NC(=O)NC1C (centres undefined)	0	2	4	-6	-2	.	.	.	.
CCCc1nnc(NC(=O)Cn2c(=O)oc3ccccc32)s1	5	12	20	-21	8	.	.	.	.
O=C(C1CCCO1)N1CCN(C(=S)Nc2cc(F)cc(F)c2)CC1 (centres undefined)	-1	-20	4	-8	0	.	.	.	.
C=C(C)C1CCC(C)=C1COC(=O)Nc1ccccc1 (centres undefined)	-1	53*	21	-5	-3	-2	2	-1	-3
COC(=O)[C@]12C[C@H](CC(=O)N3CCCC3)C(=O)N(CCC3=CCCCC3)C1=C[C@H](COCc1ccccc1)O[C@@H]2C	.	-23	-2	.	.	.	.	.	.
Cc1ccc2nc(-c3ccccc3)cc(C(=O)N(C)CC(=O)Nc3ccccc3Br)c2c1	1	61*	7	-15	-2	31*	56*	9	7
O=C(NCc1ccco1)c1cccc(Nc2nc3ccc(Br)cc3[nH]2)c1	0	56*	18	-9	2	24*	27	5	12
O=C(Nc1cccc(-n2cccn2)c1)C1CCCN(Cc2cc3ccccc3[nH]2)C1 (centres undefined)	.	7	18	.	.	.	.	.	.
CC(C)(C)OC(=O)NCc1ccc(CNC(=O)c2nc[nH]c2C(=O)NCc2ccccc2)cc1	1	57*	18	-9	1	35*	44	7	4
Cc1cccc(NC(=O)CNC(=O)[C@@H](Cc2ccccc2)NC(=O)[C@H]2O[C@@H](n3ccc(N)nc3=O)[C@H](O)[C@@H]2O)c1C	.	-27	5	.	.	.	.	.	.
CC(C)(O)c1cc2ccc(C#CCCN3C(=O)c4ccccc4C3=O)cc2c(=O)o1	10	62*	15	-10	3	26*	55*	9	3
COc1cccc(COC(=O)c2cc(S(=O)(=O)N3CCOCC3)ccc2Cl)c1OC	.	34	11	.	.	.	.	.	.
COc1ccc(CNC(=O)C[C@H]2C(=O)N(CCc3ccccc3)C[C@@H]2Cc2ccccc2)cc1	0	56*	19	-15	2	18	29	7	3
CC(OC(=O)CCC(=O)c1ccc(Cl)s1)C(=O)NC1(C#N)CCCCC1 (centres undefined)	2	-12	9	3	3	.	.	.	.
CCCCc1c(-c2ccccc2F)ncn1CCc1ccccc1OC	.	60*	20	.	.	38*	72*	18*	63*
CCOc1ccc2[nH]c3c(NCCc4ccc(OC)c(OC)c4)ncnc3c2c1	-1	51*	6	0	-3	18	31	4	1
CS(=O)(=O)N1CCN(c2ccc(NC(=O)COc3ccccc3[N+](=O)[O-])cc2)CC1	8	63*	20	-13	6	28*	42	12*	11
Cc1cccnc1NC(=O)Cn1nc(-c2ccccc2)oc1=S	0	-6	1	-4	-1	.	.	.	.
COc1ccccc1CCNC(=O)C(=O)NCC1OCCCN1S(=O)(=O)c1cc(C)ccc1C (centres undefined)	4	5	6	-6	3	.	.	.	.
Cc1ccc(OCC(O)CNCc2ccccc2)cc1C (centres undefined)	2	-28	6	-11	4	.	.	.	.
Cc1noc(C)c1COC(=O)c1cccc(N(C)C)c1	3	-12	2	-3	3	.	.	.	.
SMILES	V1aR counter	TAAR1 antag	TAAR1 ag	OXTR potentiate	OXTR ag	nonsel antag count	TAAR1 ant conf	Ga16 nonsel ag	TAAR1 ag count
COc1cc(/C=N/NC(=O)c2cc(-c3cccc(OC(C)C)c3)nc3ccccc23)ccc1O	-1	54*	1	-12	-2	16	48	4	11
CCCN1CCN(C(=S)Nc2ccccc2C(F)(F)F)CC1	0	1	3	8	1	.	.	.	.
COc1ccc(C(C(=O)NCc2ccc(F)cc2)N(Cc2cccnc2)C(=O)c2snc(C(N)=O)c2N)cc1 (centres undefined)	0	35	8	-1	0	.	.	.	.
COc1ccc(N(C)S(=O)(=O)c2cccc(C(=O)Nc3ccc(OC)nc3)c2)cc1	10	62*	18	-12	4	31*	43	11	6
NS(=O)(=O)c1ccc(CCNC(=O)c2cc(-c3cccs3)nc3ccccc23)cc1	.	65*	18	.	.	35*	57*	12*	10
O=c1c2ccccc2nc(/C=C/c2cccnc2)n1Cc1ccccc1	.	0	8	.	.	.	.	.	.
N=c1sccn1CC(=O)N1N=C(c2ccc(Cl)cc2)CC1c1ccco1 (centres undefined)	0	53*	11	-1	1	4	21	13*	12
O=C(C1CCCN1S(=O)(=O)c1cccc2cccnc12)N1CCn2c1nc1ccccc12 (centres undefined)	1	.	.	1	-1	.	.	.	.
O=C(NCCCCc1ccccc1)C12CN(Cc3ccccc3)CC1C(c1cccc([N+](=O)[O-])c1)=NO2 (centres undefined)	0	-5	8	1	0	.	.	.	.
C=CCC[C@@H](Cc1ccc(F)cc1)C(=O)OC[C@@H](NC(=O)[C@@H](CC=C)CC(=O)N(CCO)Cc1ccccc1)c1ccccc1	5	37	10	-10	5	.	.	.	.
c1ccc(-c2cn(-c3ccccc3)c3ncnc(N4CCCCC4)c23)cc1	0	13	1	-5	-1	.	.	.	.
COc1ccc(CNC(=O)C(c2ccco2)N(Cc2ccccc2)C(=O)Cc2cccs2)cc1 (centres undefined)	7	85*	20	-16	1	33*	55*	12*	12
O=C(OCC(=O)N1CCN(C(=O)c2ccco2)CC1)c1cc(-c2ccccc2)nc2ccccc12	-2	57*	8	-10	-2	26*	36	6	0
COc1ccc(NC(=O)CN(C)C(=O)c2cc(-c3ccccc3)nc3ccccc23)cc1	-1	55*	17	-13	-1	28*	43	7	11

Assay outcomes from PubChem BioAssay.
